Source: ChEMBL document CHEMBL4330158, “Prenylated Flavonoids from the Roots and Rhizomes of Sophora tonkinensis and Their Effects on the Expression of Inflammatory Mediators and Proprotein Convertase Subtilisin/Kexin Type 9” (J Nat Prod, 2019)
Activity calls are given as the source filed them. The rule behind the calls is not given here.

Experiments:
HepG2 (Homo sapiens) [1] = assay: Inhibition of PCSK9 mRNA level in human HepG2 cells at 20 uM by qRT-PCR assay relative to control
HepG2 (Homo sapiens) [2] = assay: Inhibition of PCSK9 protein synthesis in human HepG2 cells by immunoblot analysis
RAW264.7 [3] = assay: Cytotoxicity against mouse RAW264.7 cells assessed as reduction in cell viability at 20 uM by MTT assay; assay type: cell-based; settings: raw264.7, 20 µM
How it was run: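 Viability was read by MTT assay in triplicate, with cells cultured at 37 °C in humidified 5% CO2.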

HepG2 (Homo sapiens) [4] = assay: Induction of ACC phosphorylation in human HepG2 cells at 4 to 20 uM by Western blot analysis
RAW264.7 [5] = assay: Anti-inflammatory activity in mouse RAW264.7 cells assessed as inhibition of LPS-induced NO production by Griess assay; assay type: functional, cell-based
How it was run: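 Murine RAW264.7 macrophages were kept in RPMI 1640 with 10% FBS and penicillin/streptomycin at 37 °C and 5% CO2. NO production was taken as the nitrite concentration in the culture medium, measured by the Griess reaction.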

RAW264.7 [6] = assay: Anti-inflammatory activity in mouse RAW264.7 cells assessed as inhibition of LPS-induced TNF mRNA level at 2 to 10 uM after 6 hrs by qRT-PCR assay; assay type: functional, cell-based
How it was run: (§1)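 RAW264.7 macrophages were grown in RPMI 1640 with 10% FBS at 37 °C and 5% CO2, then stimulated with LPS for 6 h. Total RNA was extracted with Trizol, and 1 μg was reverse-transcribed with oligo-dT at 42 °C for 1 h. SYBR Green qPCR ran 40 cycles of 95 °C 10 s and 55 °C 30 s. Levels were normalized to GAPDH by 2−ΔΔCT and given as mean ± SEM.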

RAW264.7 [7] = assay: Anti-inflammatory activity in mouse RAW264.7 cells assessed as inhibition of LPS-induced CSF2 mRNA level at 2 to 10 uM after 6 hrs by qRT-PCR assay; assay type: functional, cell-based
How it was run: as §1

RAW264.7 [8] = assay: Anti-inflammatory activity in mouse RAW264.7 cells assessed as inhibition of LPS-induced IL-1beta mRNA level at 2 to 10 uM after 6 hrs by qRT-PCR assay; assay type: functional, cell-based
How it was run: as §1

RAW264.7 [9] = assay: Anti-inflammatory activity in mouse RAW264.7 cells assessed as inhibition of LPS-induced CSF2 mRNA level at 2 to 50 uM after 6 hrs by qRT-PCR assay; assay type: functional, cell-based
How it was run: as §1

RAW264.7 [10] = assay: Anti-inflammatory activity in mouse RAW264.7 cells assessed as inhibition of LPS-induced IL-1beta mRNA level at 2 to 50 uM after 6 hrs by qRT-PCR assay; assay type: functional, cell-based
How it was run: as §1

RAW264.7 [11] = assay: Anti-inflammatory activity in mouse RAW264.7 cells assessed as inhibition of LPS-induced TNF mRNA level at 2 to 50 uM after 6 hrs by qRT-PCR assay; assay type: functional, cell-based
How it was run: as §1

Row | Compound | IC50 (HepG2 (Homo sapiens) [2]) | IC50 (RAW264.7 [5]) | inhibition at 20 µM (HepG2 (Homo sapiens) [1]) | Activity (RAW264.7 [3]) | further results
1 | COc1ccc2cc3[n+](cc2c1OC)CCc1cc2c(cc1-3)OCO2 [BERBERINE] | 6.9 µM | – | 67% | – | –
2 | CC(C)=CCc1c(O)c(CC=C(C)C)c2c(c1O)C(=O)C[C@@H](c1ccc(O)cc1)O2 [LONCHOCARPOL A] | – | – | 67.2% | Toxic | –

More lines, main results first:

Row | IC50 (HepG2 (Homo sapiens) [2]) | IC50 (RAW264.7 [5]) | Compound | inhibition at 20 µM (HepG2 (Homo sapiens) [1]) | Activity (RAW264.7 [3]) | further results
3 | 7.8 µM | – | CC(C)=CCc1c(O)ccc2c1OC[C@H]1c3ccc4c(c3O[C@@H]21)OC(C)(C)C=C4 [ERYBREADIN D] | 44% | – | Activity (HepG2 (Homo sapiens) [4]): Active
4 | – | 8.1 µM | COc1ccc([C@@H](CO)C(=O)c2cc(CC=C(C)C)c(OC)cc2O)cc1 | – | Non-Toxic | inhibition (RAW264.7 [6]): inactive; inhibition (RAW264.7 [7]): Active; inhibition (RAW264.7 [8]): Active
5 | – | 6.2 µM | COc1ccc(-c2coc3c(CC=C(C)C)c(OC)ccc3c2=O)cc1 | – | Non-Toxic | inhibition (RAW264.7 [9]): Active; inhibition (RAW264.7 [10]): inactive; inhibition (RAW264.7 [11]): Active
